The results in this text go back to paper PMC4317570 (Cell metabolism, 2015).

Test [1] relates to RORγ LBD. The test can be described thus: CD thermal denaturation of RORγ LBD, apo vs holo. The class given is binding. Particulars: holo vs apo receptor.
In test [2] the test system is RORγ LBD. The test can be described thus: Fluorescein-NCOA2 coactivator peptide recruitment, fluorescence polarization. Format: biochemical. The conditions noted are these: fluoresceinated NCOA2 peptide, holo vs apo receptor.
Test [3] addresses T1, RORγ (Mus musculus, UniProt P51450).
T1 sequence (P51450 267-516 limits assumed): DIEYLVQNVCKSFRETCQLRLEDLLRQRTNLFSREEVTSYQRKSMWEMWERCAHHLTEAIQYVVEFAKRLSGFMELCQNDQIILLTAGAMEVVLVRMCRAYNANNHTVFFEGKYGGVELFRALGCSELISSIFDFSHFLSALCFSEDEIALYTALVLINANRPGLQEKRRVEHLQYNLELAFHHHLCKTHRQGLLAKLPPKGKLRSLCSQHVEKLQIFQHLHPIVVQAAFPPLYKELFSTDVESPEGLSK
The test can be described thus: RORγ reporter assay in mammalian cells. The class given is cell-based. Particulars: mammalian cells (HEK293T). In a few lines: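 HEK293T cells are co-transfected with a RORγ-gal4 fusion plus a GAL4 UAS firefly luciferase reporter (luc2p) and exposed to test compound. Luciferase activity is the read-out. Data are averages of technical triplicates ± standard deviation, representative of n=6 experiments. Statistics use two-tailed unpaired Student's t-test on aggregated experiments.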

Test [4] concerns Sc4mol-/- naïve CD4+ T cells. Put plainly: Th17 cell polarization of RORγt-cre Sc4mol-/- naïve CD4+ T cells. Format: cell-based, mouse.
Test [5] has as its target RORγ (Mus musculus, UniProt P51450). The test can be described thus: RORγ-gal4/UAS luciferase reporter in insect cells grown in sterol-free CDM. The class given is cell-based. A digest of the protocol: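 Drosophila Kc167 cells are kept in continuous culture in lipid-free chemically defined medium: 40% Grace's medium, 10% Murashige–Skoog micronutrients, 1% NEAS, 1 mM pyruvate, 2% ITS-A and 1% Pluronic F-68. Cells are transiently transfected with RORγ-gal4 plus a UAS luc2p firefly luciferase reporter (minimal hsp70 promoter), then treated with test compound. EC50 is derived from reporter activity. Each compound is tested at least twice in technical triplicates ± standard deviation.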

Test [6] concerns RORγ reporter activity in U937ROR cells. The class given is cell-based. The conditions noted are these: media supplemented with exogenous cholesterol.
The test system of test [7] is RORγ LBD. The test can be described thus: Competition binding with fluorescein-labeled 25-hydroxycholesterol. The conditions noted are these: recombinant RORγ.
Test [8] deals with RORγ reporter activity in SXLT cells. Put plainly: Full length RORγ reporter. Format: cell-based. The conditions noted are these: media supplemented with compound, Fdft1-/- SXLT cells. In a few lines: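 Fdft1−/− SXLT cells are transfected with a full-length RORγ construct driving a firefly luciferase reporter from an endogenous Il-23r enhancer element. Test compound is added to the medium, and luciferase activity is read. Data are technical triplicates ± standard deviation, representative of n=4 experiments. Comparison is by two-tailed unpaired Student's t-test on aggregated experiments.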

`CC(C)CCC[C@@H](C)[C@H]1CC[C@H]2C3=CCC4[C@H](C(=O)O)[C@@H](O)CC[C@]4(C)[C@H]3CC[C@]12C` (stereo partly drawn) [4ACD7, 4α-carboxy-cholest-7-en-3β-ol]: in the test on RORγ LBD [1], the “Thermal stability of the RORγ LBD” value is “increase stability”. The “Co-activator peptide recruitment to RORγ” value in the test with RORγ LBD [2] was “promote the recruitment”.

As for `CC(C)=CCC[C@@H](C)[C@H]1CC[C@H]2C3=C(CC[C@]12C)[C@@]1(C)CCC(O)[C@@](C)(C(=O)O)C1CC3` (stereo partly drawn) [4ACD8, 4α–carboxy, 4β-methyl-cholesta-8,24-dien-3-ol], at RORγ [3], the “RORγ reporter activity in mammalian cells” value is given as “specific agonist activity”. Moreover, the “Thermal stability of the RORγ LBD” value with RORγ LBD [1] is given as “increased the thermal stability”. Besides, the “Co-activator peptide recruitment to RORγ” value in the test with RORγ LBD [2] is “promoted co-activator peptide recruitment”. Also, in test [4] (1 μM added to media), the “Th17 cell differentiation in Sc4mol-/- naïve CD4+ T cells” value is listed as “rescues Th17 cell differentiation”.

As to `CC(C)=CCC[C@@H](C)[C@H]1CC[C@@]2(C)C3=CCC4[C@](C)(C=O)C(O)CC[C@]4(C)[C@H]3CC[C@]12C` (stereo partly drawn) [4α–formyl,4β,14α-dimethyl-cholesta-7,24-dien-3-ol], on RORγ [3], the “RORγ reporter activity in mammalian cells” value is listed as “no activity”. Besides, the EC50 at RORγ [5] was 0.15 to 0.5 µM.

Take `CC(C)=CCCC(C)C1CCC2(C)C3=CCC4C(C)(CO)C(O)CCC4(C)C3CCC12C` (stereo not drawn) [4α–hydroxymethyl,4β,14α-dimethyl-cholesta-7,24-dien-3-ol]: the “RORγ reporter activity in mammalian cells” value on RORγ [3] is recorded as “no activity”.

With `CC(C)=CCC[C@@H](C)[C@H]1CC=C2C3=C(CC[C@@]21C)[C@@]1(C)CCC(O)C(C)(C)C1CC3` (stereo partly drawn) [FF-MAS, 4α,4β-dimethyl-cholesta-8,14,24-trien-3-ol, reference compound], at RORγ [3], the “RORγ reporter activity in mammalian cells” value was “weak agonist”.

As to `C=CCN(C)CCCCCCOc1ccc(C(=O)c2ccc(Br)cc2)c(F)c1.O=C(O)/C=C/C(=O)O` [Ro 48-8071 fumarate], the “RORγ reporter activity in U937ROR cells” value in test [6] is “inhibited in a dose dependent fashion”.

`CC(C)=CCC[C@@H](C)[C@H]1CC[C@H]2C3=C(CC[C@]12C)[C@@]1(C)CCC(O)C(C)(C)C1CC3` (stereo partly drawn) [T-MAS, 4α,4β-dimethyl-cholesta-8,24-dien-3-ol]: in the test on RORγ LBD [7], the “Binding to RORγ” value was “bind very weakly if at all”.

`CC(C)CCC[C@@H](C)[C@H]1CC[C@H]2[C@@H]3CC=C4C[C@@H](O)CC[C@]4(C)[C@H]3CC[C@]12C` [cholesterol, reference compound]: the “Th17 polarization defect of Sc4mol-/- T cells” value in test [4] (supplementation of media) was “could not be alleviated”.

As for `CC(C)=CCC[C@@H](C)[C@H]1CC[C@@]2(C)C3=C(CC[C@]12C)[C@@]1(C)CC[C@H](O)C(C)(C)[C@@H]1CC3` [lanosterol, 14α,4α,4β-trimethyl-cholesta-8,24-dien-3-ol], the entries for the “RORγ reporter activity in insect cells” value at RORγ [5] (higher concentrations) and at RORγ [5] (physiological concentrations (1 μM)) were “significant RORγ reporter activity” and “little to no activity”, respectively.

Regarding `CC[C@H](C)C(=O)O[C@H]1C[C@@H](C)C=C2C=C[C@H](C)[C@H](CC[C@@H]3C[C@@H](O)CC(=O)O3)[C@H]21` [lovastatin], in test [6], the “RORγ reporter activity in U937ROR cells” value is reported as “inhibited in a dose dependent fashion”.

Turning to `CC(C)=CCC/C(C)=C/CC/C(C)=C/CC/C=C(\C)CC/C=C(\C)CCC=C(C)C` [squalene], in test [8], the “Rescue of full length RORγ reporter activity in SXLT cells” value is “partially rescue”.
